Source: ChEMBL document CHEMBL3217698, “Syntheses and biological evaluation of new cephalosporin-oxazolidinone conjugates” (2010)

Tests used:
Staphylococcus aureus [1] = assay: Antimicrobial activity against Staphylococcus aureus Efs4 assessed as partially clear inhibition zone at 37 degC for 24 hrs by agar diffusion method; assay type: functional
How it was run: (§1)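 Agar well diffusion. Each 9 mm well in nutrient or Mueller Hinton II agar received 50 μL of a 2.0 mM solution in DMSO:MeOH (1:9). Plates were incubated at 37 °C for 24 h. The inhibition zone diameter was read in mm, including the 9 mm well. A "p" marks a partially clear zone or colonies inside the zone.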

Mycolicibacterium vaccae [2] = assay: Antimicrobial activity against Mycobacterium vaccae IMET assessed as inhibition zone at 37 degC for 24 hrs by agar diffusion method; assay type: functional
How it was run: (§2)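 Well diffusion: 50 μL of a 1.0 mM solution in DMSO:MeOH (1:9) filled into 9 mm wells cut in Standard I Nutrient Agar or Mueller Hinton II Agar. Plates incubated at 37 °C for 24 h, then growth inhibition zone read in mm. Partially clear zones, or colonies within the zone, recorded as p.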

Micrococcus luteus [3] = assay: Antimicrobial activity against Micrococcus luteus ATCC 10240 assessed as inhibition zone at 37 degC for 24 hrs by agar diffusion method; assay type: functional; how it was run: as §2
Pseudomonas aeruginosa [4] = assay: Antimicrobial activity against Pseudomonas aeruginosa K799/WT assessed as partially clear inhibition zone at 37 degC for 24 hrs by agar diffusion method; assay type: functional; how it was run: as §1
Staphylococcus aureus [5] = assay: Antimicrobial activity against Staphylococcus aureus Efs1 assessed as partially clear inhibition zone at 37 degC for 24 hrs by agar diffusion method; assay type: functional; how it was run: as §1
Staphylococcus aureus [6] = assay: Antimicrobial activity against Staphylococcus aureus Efs4 assessed as inhibition zone at 37 degC for 24 hrs by agar diffusion method; assay type: functional
How it was run: (§3)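 Each solution at 2.0 mM in DMSO:MeOH (1:9), 50 μL filled into 9 mm agar wells (Standard I Nutrient or Mueller Hinton II Agar). Incubation at 37 °C for 24 h. Inhibition zone diameter measured in mm; a partially clear zone or colonies inside the zone noted as p.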

Pseudomonas aeruginosa [7] = assay: Antimicrobial activity against Pseudomonas aeruginosa K799/61 assessed as inhibition zone at 37 degC for 24 hrs by agar diffusion method; assay type: functional; how it was run: as §3
Enterococcus faecalis [8] = assay: Antimicrobial activity against vancomycin-resistant Enterococcus faecalis 1528 assessed as inhibition zone at 37 degC for 24 hrs by agar diffusion method; assay type: functional; how it was run: as §1
Bacillus subtilis [9] = assay: Antimicrobial activity against Bacillus subtilis ATCC 6633 assessed as inhibition zone at 37 degC for 24 hrs by agar diffusion method; assay type: functional; how it was run: as §2
Micrococcus luteus [10] = assay: Antimicrobial activity against Micrococcus luteus ATCC 10240 assessed as unclear inhibition zone at 37 degC for 24 hrs by agar diffusion method; assay type: functional
How it was run: (§4)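 Agar well diffusion. Each 9 mm well in nutrient or Mueller Hinton II agar received 50 μL of a 1.0 mM solution in DMSO:MeOH (1:9). Plates were incubated at 37 °C for 24 h. The inhibition zone diameter was read in mm, including the well. A "p" marks a partially clear zone or colonies inside the zone.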

Escherichia coli [11] = assay: Antimicrobial activity against Escherichia coli SG458 assessed as partially clear inhibition zone at 37 degC for 24 hrs by agar diffusion method; assay type: functional; how it was run: as §4
Pseudomonas aeruginosa [12] = assay: Antimicrobial activity against Pseudomonas aeruginosa K799/WT assessed as faint inhibition zone at 37 degC for 24 hrs by agar diffusion method; assay type: functional; how it was run: as §3
Staphylococcus aureus [13] = assay: Antimicrobial activity against Staphylococcus aureus SG511 assessed as inhibition zone at 37 degC for 24 hrs by agar diffusion method; assay type: functional; how it was run: as §2
Pseudomonas aeruginosa [14] = assay: Antimicrobial activity against Pseudomonas aeruginosa K799/61 assessed as faint inhibition zone at 37 degC for 24 hrs by agar diffusion method; assay type: functional; how it was run: as §1
Staphylococcus aureus [15] = assay: Antimicrobial activity against Staphylococcus aureus Efs1 assessed as inhibition zone at 37 degC for 24 hrs by agar diffusion method; assay type: functional; how it was run: as §3
Staphylococcus aureus [16] = assay: Antimicrobial activity against methicillin-resistant Staphylococcus aureus 134/93 assessed as inhibition zone at 37 degC for 24 hrs by agar diffusion method; assay type: functional; how it was run: as §1
Bacillus subtilis [17] = assay: Antimicrobial activity against Bacillus subtilis ATCC 6633 assessed as partially clear inhibition zone at 37 degC for 24 hrs by agar diffusion method; assay type: functional; how it was run: as §2
Escherichia coli [18] = assay: Antimicrobial activity against Escherichia coli SG458 assessed as inhibition zone at 37 degC for 24 hrs by agar diffusion method; assay type: functional; how it was run: as §2
Pseudomonas aeruginosa [19] = assay: Antimicrobial activity against Pseudomonas aeruginosa K799/WT assessed as inhibition zone at 37 degC for 24 hrs by agar diffusion method; assay type: functional; how it was run: as §3
Pseudomonas aeruginosa [20] = assay: Antimicrobial activity against Pseudomonas aeruginosa K799/61 assessed as partially clear inhibition zone at 37 degC for 24 hrs by agar diffusion method; assay type: functional; how it was run: as §1
Micrococcus luteus [21] = assay: Antimicrobial activity against Micrococcus luteus ATCC 10240 assessed as partially clear inhibition zone at 37 degC for 24 hrs by agar diffusion method; assay type: functional; how it was run: as §4
Bacillus subtilis [22] = assay: microbe, parasite or virus in culture; details: ATCC 6633, 24 h, read-out: IZ
Pseudomonas aeruginosa [23] = assay: Antimicrobial activity against Pseudomonas aeruginosa K799/61 assessed as inhibition zone at 5 ug/ml at 37 degC for 24 hrs by agar diffusion method; details: K799/61, 24 h, read-out: IZ
Escherichia coli [24] = assay: Antimicrobial activity against Escherichia coli SG458 assessed as inhibition zone at 5 ug/ml at 37 degC for 24 hrs by agar diffusion method; details: SG458, 24 h, read-out: IZ
Staphylococcus aureus [25] = assay: microbe, parasite or virus in culture; details: 134/93, 24 h, read-out: IZ
Micrococcus luteus [26] = assay: Antimicrobial activity against Micrococcus luteus ATCC 10240 assessed as inhibition zone at 5 ug/ml at 37 degC for 24 hrs by agar diffusion method; assay type: functional; details: ATCC 10240, 24 h, read-out: IZ
How it was run: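 Agar well diffusion with the control antibiotic dissolved in water at 5 μg/mL. 50 μL was placed in each 9 mm well in nutrient or Mueller Hinton II agar. Plates were incubated at 37 °C for 24 h, and the inhibition zone diameter was read in mm, including the well.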

Enterococcus faecalis [27] = assay: microbe, parasite or virus in culture; details: Enterococcus faecalis, 1528, 24 h, read-out: IZ
Pseudomonas aeruginosa [28] = assay: Antimicrobial activity against Pseudomonas aeruginosa K799/WT assessed as inhibition zone at 5 ug/ml at 37 degC for 24 hrs by agar diffusion method; details: read-out: IZ
Mycolicibacterium vaccae [29] = assay: Antimicrobial activity against Mycobacterium vaccae IMET assessed as inhibition zone at 5 ug/ml at 37 degC for 24 hrs by agar diffusion method; assay type: functional; details: read-out: IZ
How it was run: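 Ciprofloxacin dissolved in water at 5 μg/mL and filled into 9 mm wells in nutrient or Mueller Hinton II agar. Plates held at 37 °C for 24 h, after which the growth inhibition zone was read in mm.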

Staphylococcus aureus [30] = assay: Antimicrobial activity against Staphylococcus aureus SG511 assessed as inhibition zone at 5 ug/ml at 37 degC for 24 hrs by agar diffusion method; details: SG511, 24 h, read-out: IZ
Staphylococcus aureus [31] = assay: Antimicrobial activity against Staphylococcus aureus Efs1 assessed as inhibition zone at 5 ug/ml at 37 degC for 24 hrs by agar diffusion method; details: Efs1, 24 h, read-out: IZ
Staphylococcus aureus [32] = assay: Antimicrobial activity against Staphylococcus aureus Efs4 assessed as inhibition zone at 5 ug/ml at 37 degC for 24 hrs by agar diffusion method; details: Efs4, 24 h, read-out: IZ

Row | Compound | inhibition zone (IZ) (Staphylococcus aureus [1]) [mm] | inhibition zone (IZ) (Mycolicibacterium vaccae [2]) [mm] | inhibition zone (IZ) (Micrococcus luteus [3]) [mm] | inhibition zone (IZ) (Staphylococcus aureus [6]) [mm] | inhibition zone (IZ) (Pseudomonas aeruginosa [7]) [mm] | inhibition zone (IZ) (Enterococcus faecalis [8]) [mm] | inhibition zone (IZ) (Bacillus subtilis [9]) [mm] | inhibition zone (IZ) (Micrococcus luteus [10]) [mm] | inhibition zone (IZ) (Escherichia coli [11]) [mm] | inhibition zone (IZ) (Pseudomonas aeruginosa [12]) [mm] | inhibition zone (IZ) (Staphylococcus aureus [13]) [mm] | inhibition zone (IZ) (Pseudomonas aeruginosa [14]) [mm] | inhibition zone (IZ) (Staphylococcus aureus [15]) [mm] | inhibition zone (IZ) (Staphylococcus aureus [16]) [mm] | inhibition zone (IZ) (Bacillus subtilis [17]) [mm] | inhibition zone (IZ) (Escherichia coli [18]) [mm] | other results
1 | CC(=O)NC[C@H]1CN(c2ccc(N3CCNCC3)c(F)c2)C(=O)O1 | 18 | 35 | 23 | 14 | 20 | 25 | 26 | 30 | 14 | 18 | 18 | 30 | 31 | 25 |  |  | inhibition zone (IZ) (Pseudomonas aeruginosa [4]): 11 mm; inhibition zone (IZ) (Staphylococcus aureus [5]): 35 mm
2 | CC(=O)OCC1=C(C(=O)O)N2C(=O)[C@@H](NC(=O)Cc3ccccc3)[C@H]2SC1 [CEFALORAM] |  | 0 | 38 | 35 | 23 | 23 | 46 | 44 |  | 11 | 39 |  | 43 | 13 | 52 | 35 | 
3 | CC(=O)NC[C@H]1CN(c2ccc(N3CCOCC3)c(F)c2)C(=O)O1 [LINEZOLID] | 39 | 52 | 38 | 35 |  | 34 | 33 | 45 | 28 |  | 35 |  | 34 | 42 | 37 | 23 | inhibition zone (IZ) (Pseudomonas aeruginosa [19]): 0 mm; inhibition zone (IZ) (Pseudomonas aeruginosa [20]): 10 mm; inhibition zone (IZ) (Staphylococcus aureus [5]): 39 mm
4 | CC(=O)OC[C@H]1CN(c2ccc(N3CCNCC3)c(F)c2)C(=O)O1 | 23 | 42 |  | 19 | 16 | 25 | 24 | 40 | 13 | 15 | 21 | 26 | 31 | 29 | 26 |  | inhibition zone (IZ) (Micrococcus luteus [21]): 31 mm
5 | CC(=O)OC[C@H]1CN(c2ccc(N3CCN(C(=O)OCC4=C(C(=O)O)N5C(=O)[C@@H](NC(=O)Cc6ccccc6)[C@H]5SC4)CC3)c(F)c2)C(=O)O1 |  | 44 | 42 | 31 | 22 | 26 | 43 |  |  | 17 | 36 |  | 40 | 27 | 47 | 33 | inhibition zone (IZ) (Pseudomonas aeruginosa [20]): 31 mm
6 | CC(=O)NC[C@H]1CN(c2ccc(N3CCN(C(=O)OCC4=C(C(=O)O)N5C(=O)[C@@H](NC(=O)Cc6ccccc6)[C@H]5SC4)CC3)c(F)c2)C(=O)O1 |  | 30 | 38 | 30 | 24 | 23 | 42 |  |  | 20 | 34 | 33 | 40 | 17 | 45 | 33 | inhibition zone (IZ) (Pseudomonas aeruginosa [4]): 15 mm; inhibition zone (IZ) (Micrococcus luteus [21]): 42 mm
7 | O=C(O)c1cn(C2CC2)c2cc(N3CCNCC3)c(F)cc2c1=O [CIPROFLOXACIN] |  |  |  |  |  |  |  |  |  |  |  |  |  |  |  |  | zone of inhibition at 5 µg/mL (Bacillus subtilis [22]): 31 mm; zone of inhibition at 5 µg/mL (Pseudomonas aeruginosa [23]): 35 mm; zone of inhibition at 5 µg/mL (Escherichia coli [24]): 34 mm; zone of inhibition at 5 µg/mL (Staphylococcus aureus [25]): 0 mm; zone of inhibition at 5 µg/mL (Micrococcus luteus [26]): 0 mm; zone of inhibition at 5 µg/mL (Enterococcus faecalis [27]): 15 mm; zone of inhibition at 5 µg/mL (Pseudomonas aeruginosa [28]): 29 mm; zone of inhibition at 5 µg/mL (Mycolicibacterium vaccae [29]): 23 mm; zone of inhibition at 5 µg/mL (Staphylococcus aureus [30]): 18 mm; zone of inhibition at 5 µg/mL (Staphylococcus aureus [31]): 0 mm; zone of inhibition at 5 µg/mL (Staphylococcus aureus [32]): 0 mm
